Results from article PMC7157925 (Steroids, 2003).

Columns and labels:
[1] = tested on: endothelin-converting enzyme; settings: ref [20]; cited from earlier work
HSV-2 strain G = experiment: Antiviral assay, reduction of virus plaque formation in Vero cells; assay type: cell-based, herpes simplex virus type 2; settings: at a concentration up to 50 μg/ml
HSV-2 = experiment: Virucidal assay; parameters: species or system herpes simplex virus type 2; settings: HSV-2 suspension incubated with compound 1 h at 37 °C
In short: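 HSV-2 strain G suspension (4×10^5 PFU) mixed with an equal volume of maintenance medium (MEM, 1.5% bovine serum), with or without various concentrations of test compound, 1 h at 37 °C. Samples then diluted in cold maintenance medium, and residual infectivity titrated by plaque formation on Vero cells. Compound stock 10 mg/ml in DMSO, filter-sterilized. VC50 is the concentration inactivating virions by 50%.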

| SMILES | Activity in the endothelin-converting enzyme assay [1] | Activity against HSV-2 (HSV-2 strain G) | VC50, concentration required to inactivate virus by 50%±S.D. (HSV-2) [µg/mL] |
| --- | --- | --- | --- |
| C=CCCC[C@@H](C)[C@H]1CC[C@H]2[C@@H]3CC[C@H]4C[C@H](OS(=O)(=O)O)[C@@H](OS(=O)(=O)O)C[C@]4(C)[C@H]3CC[C@]12C [Compound 19, Halistanol disulfate B] | active |  |  |
| CC(C)CCC[C@@H](C)[C@H]1CC[C@H]2[C@@H]3CC[C@H]4C[C@H](O)[C@@H](O)C[C@]4(C)[C@H]3CC[C@]12C [Compound 5, 2β,3α-Dihydroxy-5α-cholestane] |  | not active | > 100 |
